# In the library only some 1.1% were active in any assay of this set; here they are far more common.
# procasp3 activ – activators of human procaspase-3 D3A mutant, primary screen, biochemical, absorbance, PC-3 D3A mutant, single concentration; Caspase-3 (Homo sapiens), P42574; recombinant procaspase-3 D3A, Ac-DEVD-pNA absorbance 405 nm; activation, % at 8.5 µM; 330,000 tested, 0.11% active;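 active means activation above the mean of all tested compounds plus 3 SD, cut at about 21% in these data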;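 further: 0% = DMSO alone and 100% = DMSO wells spiked with extra 5 µM PC-3 D3A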
#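 Assay system – Procaspase-3 D3A mutant, all three cleavage aspartates alanine · Controls – DMSO-only low control, 5 µM PC-3 D3A high control · Schedule – 1 h compound preincubation, 2 h substrate hydrolysis at 25 °C · Signal – 405 nm absorbance of p-nitroaniline, reads at 0 and 120 min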
# T cell modulator – modulators of CD8 T cell-vesicle binding, primary screen, mouse 2C CD8+ T cells, flow cytometry; 2C CD8+ T cell-vesicle binding; stronger effect = lower value; response (vesicle binding), % at 7 µM; 330,000 tested, 0.068% active; AID 2052, 2009;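 active means response, share of CD8 T cells binding vesicles, and their 90th percentile fluorescence all below set limits, cut at about 80% in these data, passing the limit was not always enough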;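 further: values below 100% mean blocked vesicle binding to the CD8+ T cells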
#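 Incubation: binding step 1.5 h, 37 °C, antibody labelling 20 min, ice; system: murine 2C transgenic CD8+ T lymphocytes; technique: cytometric PE anti-B7-1 and Alexa647 anti-CD8 signals after 1% paraformaldehyde fixation; also added: QL9-charged Drosophila Ld/ICAM-1/B7-1 vesicles; control set: naked versus QL9-loaded vesicles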
# aDG glyco act – activators of alpha-DG glycosylation, primary screen, uHTS, Pro5-aDG cells, AlphaScreen; 360,000 tested, 0.22% active; activation, % at 10 µM; alpha-DG glycosylation AlphaScreen (IIH6); 0% Pro5, 100% B10-LARGE cell signal; AID 624168, 2012;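 active means activation of at least 8% versus controls, or a plate z-score of at least 8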;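 further: Pro5 are CHO cells carrying HIG-tagged alpha-DG that lacks glycosylation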
# procasp7 counter – procaspase-7 activators, primary screen, counter-screen for procaspase-3 activator project, biochemical, absorbance, HTS, human; Caspase-7 (Homo sapiens), P55210; recombinant procaspase-7, Ac-DEVD-pNA absorbance 405 nm; D23A/D198A/D206A triple mutant, cannot self-cleave; scale: DMSO 0, 5 µM enzyme 100; activation, % at 8.5 µM; 330,000 tested, 0.093% active; AID 463210, 2010;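 active means percent activation above the screen-wide mean plus 3 SD, cut at about 25% in these data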
#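 Assay system: Uncleavable procaspase-7 mutant enzyme / Input: 2 µM procaspase-7 mutant as dispensed / Dosing: single nominal 8.5 µM compound dose, 0.8% DMSO final / Timing: 1 h enzyme–compound preincubation and 2 h substrate reaction, both 25 °C / Detection: p-Nitroaniline absorbance at 405 nm, read at 0 and 120 min / Replication: singlicate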
# GRK2 inh – compounds blocking aptamer binding on GRK2 – biochemical, human GRK2, bead flow cytometry, HTS, primary screen; inhibition of aptamer binding, % at 10 µM; 330,000 tested, 0.59% active; Beta-adrenergic receptor kinase 1 (Homo sapiens), P25098; FAM-aptamer displacement from GRK2;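 active means inhibition of aptamer binding above 40%, roughly 3 SD of noise, on plates passing a quality check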;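 further: median bead fluorescence of bound FAM aptamer so fluorescent compounds give negative values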
# Target sequence (P25098 whole entry, looked up): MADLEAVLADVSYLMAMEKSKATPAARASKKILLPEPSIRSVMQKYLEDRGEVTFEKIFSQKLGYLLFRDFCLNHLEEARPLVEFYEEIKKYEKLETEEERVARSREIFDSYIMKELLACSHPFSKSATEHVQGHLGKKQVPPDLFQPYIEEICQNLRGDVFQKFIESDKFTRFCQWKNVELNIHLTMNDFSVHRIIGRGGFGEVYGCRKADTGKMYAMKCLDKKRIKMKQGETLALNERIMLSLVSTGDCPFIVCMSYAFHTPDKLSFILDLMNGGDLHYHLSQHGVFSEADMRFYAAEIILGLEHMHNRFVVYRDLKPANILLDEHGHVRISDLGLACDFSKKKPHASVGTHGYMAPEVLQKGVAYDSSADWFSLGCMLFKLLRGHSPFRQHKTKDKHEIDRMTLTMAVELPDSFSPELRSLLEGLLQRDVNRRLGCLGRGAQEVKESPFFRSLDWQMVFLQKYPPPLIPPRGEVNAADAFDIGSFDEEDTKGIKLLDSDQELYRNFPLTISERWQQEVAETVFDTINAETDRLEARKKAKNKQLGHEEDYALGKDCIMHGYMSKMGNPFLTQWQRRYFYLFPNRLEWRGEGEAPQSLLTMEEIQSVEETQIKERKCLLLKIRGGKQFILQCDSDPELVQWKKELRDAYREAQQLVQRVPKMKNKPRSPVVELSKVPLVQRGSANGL
# CaV13 FRET inh – Disruptors of the CACNA1D IQ motif to Ca2+-dependent inactivation inhibitor domain association, primary screening, Förster resonance energy transfer in intact living …; HEK cells, CFP/YFP FRET ICDI-IQ, plate reader, 10 min; percent FRET-ratio fall versus neutral wells; inhibition, % at 12.3 µM; 340,000 tested, 0.098% active;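 active means mean replicate inhibition of at least 30% and at least 1% of replicates passing that level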;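 further: 0% = median of the neutral control wells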
# aDG conf – alpha-DG glycosylation enhancers, retest, confirmation, single concentration, Pro5-aDG cells; shares compounds with aDG glyco act; IIH6 AlphaLISA; scaled to LARGE-overexpressing B10 cells as 100%; activation, % at 10 µM (by protocol); 600 tested, 17% active;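 active means activation of at least 7% in one or more replicates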;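 further: cells exposed to compound for two days before detection; 0% = DMSO-treated Pro5 cells and 100% = DMSO-treated B10-LARGE cells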
# * hit, by the source's call; x = no result shown.
SMILES,procasp3 activ,T cell modulator,aDG glyco act,procasp7 counter,GRK2 inh,CaV13 FRET inh,aDG conf
COCC(C)N=C1NN=C(c2cc(C)n(Cc3ccccc3Cl)c2C)CS1 (stereo not drawn),-4,196,5.6*,-15,2,-15,0
C=CCCC1CN(Cc2ccc(OC)cc2)S(=O)(=O)c2c(NCc3cc(OC)c(OC)c(OC)c3)cccc2O1 (stereo not drawn),x,x,x,x,x,-7,x
Cc1ccc(CS(=O)Cc2ccc(C(=O)NCc3cccs3)o2)cc1 (stereo not drawn),8,94,6.1*,-5,3,-4,0
CCCCc1ccc(NC(=O)C(=O)NCCN2CCN(Cc3ccc([N+](=O)[O-])cc3)CC2)cc1,2,417,6.6*,11,0,3,0
C=CCNC(=S)N/N=C/c1ccc(OCc2ccccc2Cl)cc1,1,469,6.5*,2,0,-4,0
O=C(COC(=O)CNC(=O)c1ccc([N+](=O)[O-])o1)Nc1ncc(C(F)(F)F)cc1Cl,-1,271,0,-9,0,-2,x
CC(NCc1ccc(OCC(N)=O)cc1)C12CC3CC(CC(C3)C1)C2 (stereo not drawn),-2,171,0,-5,0,-20,x
CCC(=O)N1c2ccc(S(=O)(=O)N3CCN(c4ccc([N+](=O)[O-])cc4)CC3)cc2CC1C (stereo not drawn),2,123,8.8*,-6,2,-13,0
CC(C)Oc1ccc(S(=O)(=O)N2CCCCC2)cc1NC(=O)C1=COCCO1,1,232,0,0,4,-2,x
O=C(Nc1ccc(S(=O)(=O)Nc2ncccn2)cc1)c1cccnc1,4,553,0,-7,6,-3,x
CCn1cc(C(=O)N2CCCC(C(=O)c3ccc4ccccc4c3)C2)cn1 (stereo not drawn),-7,474,5.5*,5,8,-3,-1
C[C@H](O)[C@@H]1CN2CCc3c([nH]c4ccccc34)[C@@H]2C[C@@H]1N(C)CC1CCCCC1,x,x,x,x,x,-5,x
CCn1c(=N)n(CC(=O)c2ccc(Cl)c(Cl)c2)c2ccccc21,-2,443,8.0*,4,0,-21,9.1*
CCn1c(NCc2ccco2)nc2c1c(=O)n(C)c(=O)n2C,11,554,6.3*,14,0,-5,0
CCC(C)[C@H](NC(=O)N1CC(=O)Nc2ccccc21)C(=O)N1CCC[C@H]1C(=O)O (stereo partly drawn),12,336,0,12,0,x,x
CC[C@]12c3[nH]c4ccc(OC)cc4c3CCN1C(=O)C(CC(=O)NCc1ccco1)C[C@@H]2C(=O)N1CCN(C(=O)c2ccco2)CC1 (stereo partly drawn),7,x,0,2,1,-8,x
O=C(NN=Cc1c(O)ccc2ccccc12)c1ccncc1,x,x,1,x,x,-13,x
CCn1c(Cc2ccccc2)nnc1SCC(=O)Nc1cc(C)on1,-3,152,44*,6,2,-3,-1
O=C1C2C3CCC(C3)C2C(=O)N1c1ccc(OS(=O)(=O)c2ccccc2)cc1 (stereo not drawn),-4,216,2.8*,8,0,-3,-1
O=C(c1ccc([N+](=O)[O-])o1)N1CCN(c2nc3ccc(F)cc3s2)CC1,0,403,5.1*,0,0,-5,1
Cc1ccc(NC(=O)CN2C(=O)N/C(=C/c3cc(C)n(-c4ccc(C(=O)O)cc4)c3C)C2=O)cc1,x,x,0,x,x,-2,x
O=C(Nc1ccc(OC(F)(F)F)cc1)c1ccc2nccnc2c1,2,180,5.5*,6,0,14,0

# Assay outcomes deposited in PubChem by several laboratories.
